Values after ≈ are worked out from the molar mass of the structure shown.
Columns and labels:
[1] = system: Mycobacterium tuberculosis; experiment: Antitubercular activity against dormant stage of Mycobacterium tuberculosis H37Ra ATCC 25177 by two fold dilution technique; assay type: functional
Method in brief: (§1)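 MIC against dormant-stage bacilli, read out by XTT reduction menadione assay (XRMA), with rifampicin MIC determined the same way as reference.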

[2] = (§2) Growth inhibition of human HeLa cells by MTT assay; assay type: cell-based; details: HeLa cells
Method in brief: (§3)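 Human cancer cell lines were exposed in vitro to a range of compound concentrations. Viability was read by MTT colorimetric assay, and GI50 and GI90 were derived from the concentration series.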

HeLa = experiment: as §2; assay type: cell-based; details: hela; method in brief: as §3
[3] = (§4) Growth inhibition of human A549 cells by MTT assay; assay type: cell-based; details: A549 cells; method in brief: as §3
A549 = experiment: as §4; assay type: cell-based; details: a549; method in brief: as §3
[4] = (§5) Growth inhibition of human PANC1 cells by MTT assay; assay type: cell-based, PANC-1; details: PANC-1 cells; method in brief: as §3
PANC-1 = experiment: as §5; assay type: cell-based; details: panc-1; method in brief: as §3
[5] = system: Mycobacterium tuberculosis; experiment: Antitubercular activity against dormant stage of Mycobacterium tuberculosis H37Ra ATCC 25177 assessed as growth inhibition at 30 ug/ml after 12 days by XRMA relative to control; assay type: functional; details: H37Ra ATCC 25177, 288 h
[6] = system: Mycobacterium tuberculosis; experiment: Antitubercular activity against dormant stage of Mycobacterium tuberculosis H37Ra ATCC 25177 assessed as growth inhibition at 10 ug/ml after 12 days by XRMA relative to control; assay type: functional; details: H37Ra ATCC 25177, 288 h
[7] = system: Mycobacterium tuberculosis; experiment: Antitubercular activity against dormant stage of Mycobacterium tuberculosis H37Ra ATCC 25177 assessed as growth inhibition at 3 ug/ml after 12 days by XRMA relative to control; assay type: functional; details: H37Ra ATCC 25177, 288 h
[8] = system: Mycobacterium tuberculosis; experiment: Antitubercular activity against dormant stage of Mycobacterium tuberculosis H37Ra ATCC 25177 infected in human THP1 cells by nitrate reductase assay; assay type: functional, organism-based; details: for MIC90: H37Ra ATCC 25177; for IC50: H37Ra ATCC 25177, THP-1
THP-1 [9] = experiment: Cytotoxicity against human THP1 cells at 30 ug/ml; assay type: cell-based
THP-1 [10] = experiment: Cytotoxicity against human THP1 cells at 10 ug/ml; assay type: cell-based
THP-1 [11] = experiment: Cytotoxicity against human THP1 cells at 3 ug/ml; assay type: cell-based
[12] = Growth inhibition of human THP1 cells; assay type: cell-based; details: THP-1 cells
[13] = system: Mycobacterium tuberculosis; experiment: Antitubercular activity against dormant stage of Mycobacterium tuberculosis H37Ra ATCC 25177 after 12 days by XRMA; assay type: functional, organism-based; details: H37Ra ATCC 25177, 288 h; method in brief: as §1

Row | Compound | MIC90 [1] | GI50 [2] [µg/mL] | GI90 (HeLa) [µg/mL] | GI50 [3] [µg/mL] | GI90 (A549) [µg/mL] | GI50 [4] [µg/mL] | GI90 (PANC-1) [µg/mL] | inhibition at 30 µg/mL [5] [%] | inhibition at 10 µg/mL [6] [%] | inhibition at 3 µg/mL [7] [%] | MIC90 [8] | IC50 [8] | Activity (THP-1 [9]) [%] | Activity (THP-1 [10]) [%] | Activity (THP-1 [11]) [%] | GI50 [12] [µg/mL] | IC50 [13]
1 | CO[C@H]1/C=C/O[C@@]2(C)Oc3c(C)c(O)c4c(O)c(c(/C=N/N5CCN(C)CC5)c(O)c4c3C2=O)NC(=O)/C(C)=C\C=C\[C@H](C)[C@H](O)[C@@H](C)[C@@H](O)[C@@H](C)[C@H](OC(C)=O)[C@@H]1C [RIFAMPIN] | 0.91 µM | > 100 | > 100 | > 100 | > 100 | > 100 | > 100 |  |  |  |  |  |  |  |  |  | 
2 | Cc1nc(C)c(-c2nn(-c3ccc(F)cc3)cc2C2CC(c3cc(Cl)c(C)cc3O)=NN2)s1 (centres undefined) | 9.65 µM | > 250 | > 250 | 146 (≈ 302 µM) | > 250 | 127 (≈ 264 µM) | > 250 | 95.6 | 43.5 | 38.8 | 8.59 µM | 1620 nM | 17.93 | 10.66 | 9.1 | > 30 | 520 nM
3 | Cc1nc(C)c(-c2nn(-c3ccc(F)cc3)cc2-c2cc(=O)c3cc(Cl)c(C)cc3o2)s1 | 3.69 µM | 16.7 (≈ 35.8 µM) | 53.48 (≈ 115 µM) | > 250 | > 250 | > 250 | > 250 | 93.7 | 23.2 | 53.5 | 2.94 µM | 670 nM | 24.65 | 16.62 | 12.82 | > 30 | 1670 nM
4 | Cc1nc(C)c(-c2nn(-c3ccc(F)cc3)cc2/C=C/C(=O)c2cc(Cl)ccc2O)s1 | > 30 µg/mL | > 250 | > 250 | > 250 | > 250 | > 250 | > 250 | 3.39 | 5.49 | 2.66 | > 30 µg/mL | > 30 µg/mL | 36.55 | 34.74 | 16.49 |  | > 30 µg/mL
5 | Cc1ccc(O)c(C2=NNC(c3cn(-c4ccc(F)cc4)nc3-c3sc(C)nc3C)C2)c1 (centres undefined) | 46.4 µM | > 250 | > 250 | > 250 | > 250 | > 250 | > 250 | 36.7 | 39.7 | 24.8 | 33.4 µM | 11900 nM | 24.05 | 10.7 | 5.94 |  | 4310 nM
6 | Cc1nc(C)c(-c2nn(-c3ccc(F)cc3)cc2/C=C/C(=O)c2cc(Cl)c(C)cc2O)s1 | 49.7 µM | 34.9 (≈ 74.5 µM) | 87.29 (≈ 187 µM) | > 250 | > 250 | > 250 | > 250 | 92.7 | 16.3 | 3.95 | 7.56 µM | 1920 nM | 17.45 | 13.26 | 10.73 |  | 2440 nM
7 | CC(=O)O[C@H]1C(=O)[C@@]2(C)[C@H]([C@H](OC(=O)c3ccccc3)[C@]3(O)C[C@H](OC(=O)[C@H](O)[C@@H](NC(=O)c4ccccc4)c4ccccc4)C(C)=C1C3(C)C)[C@]1(OC(C)=O)CO[C@@H]1C[C@@H]2O [PACLITAXEL] |  |  | 0.075 (≈ 0.0878 µM) |  | 0.0706 (≈ 0.0827 µM) |  | 5.715 (≈ 6.69 µM) |  |  |  |  |  |  |  |  |  | 
8 | Cc1nc(C)c(-c2nn(-c3ccc(F)cc3)cc2C2CC(c3cc(Br)ccc3O)=NN2)s1 (centres undefined) | 5.79 µM | 21.6 (≈ 42.2 µM) | 43.11 (≈ 84.1 µM) | 81.4 (≈ 159 µM) | 154.68 (≈ 302 µM) | 76.4 (≈ 149 µM) | 115.65 (≈ 226 µM) | 88.2 | 75.5 | 42.5 | 2.95 µM | 410 nM | 19.51 | 14.69 | 13.91 | > 30 | 310 nM
9 | Cc1ccc(O)c(C(=O)/C=C/c2cn(-c3ccc(F)cc3)nc2-c2sc(C)nc2C)c1 | 32.7 µM | 29.9 (≈ 68.9 µM) | 77.32 (≈ 178 µM) | 47.8 (≈ 110 µM) | 136.87 (≈ 316 µM) | 52.4 (≈ 121 µM) | 114.87 (≈ 265 µM) | 96 | 61.7 | 34.7 | 17.1 µM | 2860 nM | 24.3 | 15.3 | 14.14 |  | 5560 nM
10 | Cc1nc(C)c(-c2nn(-c3ccc(F)cc3)cc2/C=C/C(=O)c2cc(Cl)cc(Cl)c2O)s1 | > 30 µg/mL | > 250 | > 250 | > 250 | > 250 | > 250 | > 250 | 30.5 | 26.8 | 20.4 | > 30 µg/mL | > 30 µg/mL | 49.76 | 17.69 | 15.71 |  | > 30 µg/mL
11 | Cc1nc(C)c(-c2nn(-c3ccc(F)cc3)cc2/C=C/C(=O)c2c(O)cc(C)c(Cl)c2C)s1 | > 30 µg/mL | 59.3 (≈ 123 µM) | 128.28 (≈ 266 µM) | 33.5 (≈ 69.4 µM) | 84.31 (≈ 175 µM) | 35.2 (≈ 73.1 µM) | 97.41 (≈ 202 µM) | 10.1 | 9.47 | 3.39 | > 30 µg/mL | > 30 µg/mL | 41.43 | 18.42 | 13.12 |  | > 30000 nM
12 | Cc1nc(C)c(-c2nn(-c3ccc(F)cc3)cc2/C=C/C(=O)c2cc(Br)ccc2O)s1 | > 30 µg/mL | 4.88 (≈ 9.79 µM) | 44.94 (≈ 90.2 µM) | > 250 | > 250 | > 250 | > 250 | 27.5 | 9 | 23.5 | > 30 µg/mL | > 30 µg/mL | 24.98 | 21.42 | 20.41 |  | > 30 µg/mL
13 | Cc1nc(C)c(-c2nn(-c3ccc(F)cc3)cc2C2CC(c3c(O)cc(C)c(Cl)c3C)=NN2)s1 (centres undefined) | 5.04 µM | 25.2 (≈ 50.8 µM) | 46.87 (≈ 94.5 µM) | 43.4 (≈ 87.4 µM) | 88.98 (≈ 179 µM) | 41.6 (≈ 83.9 µM) | 77.64 (≈ 157 µM) | 93.7 | 95.4 | 91 | 1.23 µM | 440 nM | 18.32 | 15.45 | 9.52 | > 30 | 80 nM
14 | Cc1ccc2oc(-c3cn(-c4ccc(F)cc4)nc3-c3sc(C)nc3C)cc(=O)c2c1 | 5.89 µM | > 250 | > 250 | > 250 | > 250 | > 250 | > 250 | 92.2 | 88.6 | 47.8 | 1.23 µM | 160 nM | 4.94 | 2.34 | 0.8 | > 30 | 1070 nM
15 | Cc1nc(C)c(-c2nn(-c3ccc(F)cc3)cc2C2CC(c3cc(Cl)ccc3O)=NN2)s1 (centres undefined) | 2.48 µM | > 250 | > 250 | > 250 | > 250 | > 250 | > 250 | 97.2 | 79.7 | 41.6 | 1.5 µM | 360 nM | 17.04 | 11.51 | 7.09 | > 30 | 60 nM
